Assay results taken from ChEMBL document CHEMBL3526026, “Function of the blood-brain barrier and restriction of drug delivery to invasive glioma cells: findings in an orthotopic rat xenograft model of glioma” (Drug Metab Dispos, 2013).

Legend:
[1] = Ratio of drug level in tumor core to plasma in Rowett rat orthotopically xenografted with human U87 cells at 20 mg/kg/day for 3 days by LC-MS/MS analysis in presence of elacridar; assay type: ADME, organism-based, U-87MG ATCC; settings: with elacridar (dose not stated)
Method in brief: (§1)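 U87 cells (wild-type EGFR-transfected) inoculated into right frontal brain of anesthetized rats, 2.5 × 10^5 cells; tumor grown 3 weeks. Erlotinib 20 mg/kg/day in 0.5% methylcellulose by gavage for 3 days; elacridar 10 mg/kg i.v. into jugular vein 30 min before each dose. Sacrifice 30 min after last dose, saline perfusion, brain dissected into tumor core, rim, contralateral hemisphere; plasma and homogenate by LC-MS/MS; n = 4 per group.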

Brain [2] = assay: Drug uptake in brain of Rowett rat orthotopically xenografted with human U87 cells at 20 mg/kg/day for 3 days by LC-MS/MS analysis in presence of elacridar; assay type: ADME, organism-based, U-87MG ATCC; settings: in vivo, 72 h
Method in brief: (§2)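 U87-EGFR orthotopic rat xenografts (3 weeks' tumor growth) received oral erlotinib in 0.5% methylcellulose daily for 3 days. Elacridar 10 mg/kg was given intravenously via the jugular vein 30 minutes before each erlotinib dose. Sacrifice was 30 minutes after the last dose, followed by saline perfusion. Tumor core, rim and contralateral brain were dissected and analyzed by LC-MS/MS; n = 4 per group, mean ± S.D.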

[3] = Ratio of steady state drug level in brain to plasma in wild-type FVB mouse at 0.6 mg/h/kg, ip administered as infusion after 48 hrs by LC-MS/MS analysis; assay type: ADME, organism-based; settings: read-out: BPR
Method in brief: (§3)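 Male FVB mice, 8–10 weeks old, n = 4 per genotype. Continuous intraperitoneal infusion for 48 hours to steady state. Plasma obtained by centrifuging blood. Brain homogenized in 3 volumes of ice-cold 5% BSA in PBS. Erlotinib measured by LC-MS/MS with tyrphostin AG1478 internal standard. Brain values corrected for residual vascular blood, taking plasma space as 1.4% of brain. Mean ± S.D.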

Brain [4] = assay: Drug uptake in brain of Rowett rat orthotopically xenografted with human U87 cells at 20 mg/kg/day for 3 days by LC-MS/MS analysis in presence of elacridar relative to elacridar non-treated control; assay type: ADME, organism-based, U-87MG ATCC; settings: in vivo, 72 h; method in brief: as §1
[5] = Plasma concentration at steady state in MDR1A/B knock-out FVB mouse at 0.6 mg/h/kg, ip administered as infusion after 48 hrs by LC-MS/MS analysis; assay type: ADME, organism-based; settings: read-out: Cpss; method in brief: as §3
[6] = Plasma concentration at steady state in BCRP1 knock-out FVB mouse at 0.6 mg/h/kg, ip administered as infusion after 48 hrs by LC-MS/MS analysis; assay type: ADME, organism-based; settings: read-out: Cpss; method in brief: as §3
[7] = Drug uptake in tumor rim of Rowett rat orthotopically xenografted with human U87 cells at 20 mg/kg/day for 3 days by LC-MS/MS analysis in presence of elacridar relative to elacridar non-treated control; assay type: ADME, organism-based, U-87MG ATCC; settings: in vivo, 72 h; method in brief: as §1
[8] = Ratio of drug level in tumor rim to plasma in Rowett rat orthotopically xenografted with human U87 cells at 20 mg/kg/day for 3 days by LC-MS/MS analysis in presence of elacridar; assay type: ADME, organism-based, U-87MG ATCC; settings: with elacridar (dose not stated); method in brief: as §1
[9] = Plasma concentration at steady state in MDR1A/B/BCRP1 knock-out FVB mouse at 0.6 mg/h/kg, ip administered as infusion after 48 hrs by LC-MS/MS analysis; assay type: ADME, organism-based; settings: read-out: Cpss; method in brief: as §3
[10] = Drug uptake at steady state in MDR1A/B/BCRP1 knock-out FVB mouse brain at 0.6 mg/h/kg, ip administered as infusion after 48 hrs by LC-MS/MS analysis; assay type: ADME, organism-based; settings: read-out: Drug uptake; method in brief: as §3
[11] = Drug uptake in tumor core of Rowett rat orthotopically xenografted with human U87 cells at 20 mg/kg/day for 3 days by LC-MS/MS analysis in presence of elacridar relative to elacridar non-treated control; assay type: ADME, organism-based, U-87MG ATCC; settings: in vivo, 72 h; method in brief: as §1
Nucleic Acid [12] = assay: Ratio of drug level in tumor core to brain contralateral hemisphere in Rowett rat orthotopically xenografted with human U87 cells at 20 mg/kg/day, po for 5 days by LC-MS/MS analysis; assay type: ADME, organism-based, U-87MG ATCC; design: route oral; settings: in vivo, 120 h
Method in brief: (§4)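 U87 cells (wild-type EGFR-transfected) inoculated into right frontal brain of anesthetized rats, 2.5 × 10^5 cells; tumor grown 3 weeks. Erlotinib 20 mg/kg/day in 0.5% methylcellulose by oral gavage for 5 days; sacrifice 30 min after last dose, with or without cardiac saline perfusion; tissue visually dissected into tumor core, rim, contralateral hemisphere; LC-MS/MS; n = 6 per group.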

[13] = Drug uptake at steady state in wild-type FVB mouse brain at 0.6 mg/h/kg, ip administered as infusion after 48 hrs by LC-MS/MS analysis; assay type: ADME, organism-based; settings: read-out: Drug uptake; method in brief: as §3
[14] = Ratio of drug level in brain contralateral hemisphere to plasma in Rowett rat orthotopically xenografted with human U87 cells at 20 mg/kg/day, po for 5 days by LC-MS/MS analysis; assay type: ADME, organism-based, U-87MG ATCC; design: route oral; settings: read-out: BPR; method in brief: as §4
[15] = Ratio of drug level in tumor core to plasma in Rowett rat orthotopically xenografted with human U87 cells at 20 mg/kg/day, po for 5 days by LC-MS/MS analysis; assay type: ADME, organism-based, U-87MG ATCC; design: route oral
Method in brief: (§5)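 Rats received intracerebral U87 cells overexpressing wild-type EGFR (2.5 × 10^5 cells, right frontal, stereotaxic); tumors grew for 3 weeks. Erlotinib in 0.5% methylcellulose was given by oral gavage daily for 5 days. Sacrifice was 30 minutes after the last dose, with saline cardiac perfusion in the perfused group. Tissue was visually split into tumor core, adjacent rim and contralateral hemisphere. LC-MS/MS; n = 6.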

[16] = Drug uptake in tumor rim of Rowett rat orthotopically xenografted with human U87 cells at 20 mg/kg/day, po for 5 days by LC-MS/MS analysis; assay type: ADME, organism-based, U-87MG ATCC; design: route oral; settings: read-out: Drug uptake; method in brief: as §5
[17] = Half life in mouse; assay type: ADME, organism-based; settings: in vivo
[18] = Ratio of drug level in brain contralateral hemisphere to plasma in Rowett rat orthotopically xenografted with human U87 cells at 20 mg/kg/day for 3 days by LC-MS/MS analysis in presence of elacridar; assay type: ADME, organism-based, U-87MG ATCC; settings: with elacridar (dose not stated), read-out: BPR; method in brief: as §1
[19] = Drug uptake at steady state in MDR1A/B knock-out FVB mouse brain at 0.6 mg/h/kg, ip administered as infusion after 48 hrs by LC-MS/MS analysis; assay type: ADME, organism-based; settings: read-out: Drug uptake; method in brief: as §3
Nucleic Acid [20] = assay: Ratio of drug level in tumor core to tumor rim in Rowett rat orthotopically xenografted with human U87 cells at 20 mg/kg/day, po for 5 days by LC-MS/MS analysis; assay type: ADME, organism-based, U-87MG ATCC; design: route oral; settings: in vivo, 120 h; method in brief: as §4
[21] = Ratio of steady state drug level in brain to plasma in BCRP1 FVB mouse at 0.6 mg/h/kg, ip administered as infusion after 48 hrs by LC-MS/MS analysis; assay type: ADME, organism-based; settings: read-out: BPR; method in brief: as §3
[22] = Ratio of steady state drug level in brain to plasma in MDR1A/B/BCRP1 FVB mouse at 0.6 mg/h/kg, ip administered as infusion after 48 hrs by LC-MS/MS analysis; assay type: ADME, organism-based; settings: read-out: BPR; method in brief: as §3
[23] = Ratio of steady state drug level in brain to plasma in MDR1A/B FVB mouse at 0.6 mg/h/kg, ip administered as infusion after 48 hrs by LC-MS/MS analysis; assay type: ADME, organism-based; settings: read-out: BPR
Method in brief: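 Male FVB Mdr1a/b−/− mice, 8–10 weeks, n = 4. Erlotinib given by constant i.p. infusion at 0.6 mg/h/kg for 48 h to steady state. Brain and plasma by LC-MS/MS after homogenizing brain in 3 volumes 5% BSA/PBS; brain values corrected for residual vascular blood (plasma space 1.4% of brain). Mean ± S.D.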

[24] = Plasma concentration at steady state in wild-type FVB mouse at 0.6 mg/h/kg, ip administered as infusion after 48 hrs by LC-MS/MS analysis; assay type: ADME, organism-based; settings: read-out: Cpss; method in brief: as §3
[25] = Drug uptake at steady state in BCRP1 knock-out FVB mouse brain at 0.6 mg/h/kg, ip administered as infusion after 48 hrs by LC-MS/MS analysis; assay type: ADME, organism-based; settings: read-out: Drug uptake; method in brief: as §3
[26] = Drug uptake in tumor core of Rowett rat orthotopically xenografted with human U87 cells at 20 mg/kg/day, po for 5 days by LC-MS/MS analysis; assay type: ADME, organism-based, U-87MG ATCC; design: route oral; settings: read-out: Drug uptake; method in brief: as §5
[27] = Drug uptake in tumor rim of Rowett rat orthotopically xenografted with human U87 cells at 20 mg/kg/day for 3 days by LC-MS/MS analysis in presence of elacridar; assay type: ADME, organism-based, U-87MG ATCC; settings: in vivo, 72 h; method in brief: as §2
[28] = Drug uptake in brain of Rowett rat orthotopically xenografted with human U87 cells at 20 mg/kg/day, po for 5 days by LC-MS/MS analysis; assay type: ADME, organism-based, U-87MG ATCC; design: route oral; settings: read-out: Drug uptake; method in brief: as §5
[29] = Drug uptake in tumor core of Rowett rat orthotopically xenografted with human U87 cells at 20 mg/kg/day for 3 days by LC-MS/MS analysis in presence of elacridar; assay type: ADME, organism-based, U-87MG ATCC; settings: in vivo, 72 h; method in brief: as §2
[30] = Ratio of drug level in tumor rim to plasma in Rowett rat orthotopically xenografted with human U87 cells at 20 mg/kg/day, po for 5 days by LC-MS/MS analysis; assay type: ADME, organism-based, U-87MG ATCC; design: route oral; method in brief: as §5

## C#Cc1cccc(Nc2ncnc3cc(OCCOC)c(OCCOC)cc23)c1.Cl [ERLOTINIB HYDROCHLORIDE]
[1]
  Kp at 72 h: 1
Brain [2]
  Drug uptake: Active
[3]
  Kp at 48 h: 0.02
Brain [4]
  fold change (FC): 12
[5]
  concentration at 48 h: 81 ng/mL
[6]
  concentration at 48 h: 71 ng/mL
[7]
  fold change (FC): 12
[8]
  Kp at 72 h: 1
[9]
  concentration at 48 h: 99 ng/mL
[10]
  concentration at 48 h: 34 ng/g
[11]
  fold change (FC): 4
Nucleic Acid [12]
  Ratio: 5
[13]
  concentration at 48 h: 4.3 ng/g
[14]
  Kp at 120 h: 0.09
[15]
  Kp at 120 h: 0.51
[16]
  concentration at 120 h: 390 ng/g
[17]
  half-life: 1 h
[18]
  Kp at 72 h: 1
[19]
  concentration at 48 h: 12 ng/g
Nucleic Acid [20]
  Ratio: 4.7
[21]
  Kp at 48 h: 0.07
[22]
  Kp at 48 h: 0.62
[23]
  Kp at 48 h: 0.09
[24]
  concentration at 48 h: 72 ng/mL
[25]
  concentration at 48 h: 4.9 ng/g
[26]
  concentration at 120 h: 1830 ng/g
[27]
  Drug uptake: Active
[28]
  concentration at 120 h: 370 ng/g
[29]
  Drug uptake: Active
[30]
  Kp at 120 h: 0.1
